Source: PubChem
Sampled rows, rich in hits. Any-hit rate of the full collection: about 3.5%.
MrgX1 PAM: allosterically activates human MrgX1 receptor signaling. AID 588675. 0.63% of 310,000 active. B-score at 10 µM. MrgX1-HEK293, Fluo-4 calcium flux, FDSS; stronger effect = higher value. Q96LB2;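 active means plate-corrected calcium response at least 3 library SD above typical, normal starting fluorescence, not activating the receptor alone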;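 further: compound read alongside a low EC10 to EC30 dose of BAM8-22 agonist; peak minus trough fluorescence over baseline measured at the second addition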
Target sequence (Q96LB2 whole entry, looked up): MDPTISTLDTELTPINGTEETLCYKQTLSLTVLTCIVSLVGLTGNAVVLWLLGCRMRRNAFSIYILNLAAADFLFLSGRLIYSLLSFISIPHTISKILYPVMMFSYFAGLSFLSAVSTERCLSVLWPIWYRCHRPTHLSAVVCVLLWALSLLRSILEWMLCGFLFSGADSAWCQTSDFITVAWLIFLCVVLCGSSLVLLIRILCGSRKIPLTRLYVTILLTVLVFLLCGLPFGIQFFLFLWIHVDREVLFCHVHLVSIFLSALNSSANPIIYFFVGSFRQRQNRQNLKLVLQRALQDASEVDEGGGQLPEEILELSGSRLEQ
RGS4 act: RGS4 potentiation or activation; B-score at 10 µM; HEK293 M3R/inducible RGS4, carbachol calcium flux Fluo4; stronger effect = lower value; 0.92% of 310,000 active;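 active means B-score of the integrated calcium signal more than 4 SD below the library mean, with starting fluorescence not abnormally high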;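 further: negative B-score means reduced calcium response which marks RGS4 activation or potentiation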
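Material: Inducible-RGS4 HEK293 cells carrying M3 receptor; also added: carbachol at ECmax as muscarinic agonist stimulus; incubation: compound preincubation 20 min at room temperature before agonist; signal: Fluo4-AM (2 µM) calcium-flux fluorescence, kinetic read; measure: integrated calcium ratio converted to B score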
MrgX1 ag: activates human MrgX1 receptor signaling | AID 588627 | Q96LB2 | MrgX1-HEK293 cells, Fluo-4 calcium fluorescence, agonist mode; stronger effect = higher value | B-score at 10 µM | 0.44% of 310,000 active;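 active means calcium response B-score plate-corrected fluorescence ratio at least 3 library SD, with starting fluorescence B-score inside 5 SD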
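Material: HEK293 cells stably expressing human MrgX1 receptor | Quantity: 15,000 cells per well | Times: Cells plated overnight, dye loaded 0.5 h 37 °C, 0.5 h room temperature | Measured by: Kinetic Fluo-4 NW fluorescence of intracellular calcium | Control set: Positive and negative controls per plate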
RGS4 block: inhibitors of human RGS4; 0.45% of 310,000 active; AID 463165; HEK293 M3R/RGS4 inducible, Fluo-4 calcium flux; stronger effect = higher value; triggered by carbachol at its EC20; B-score at 10 µM;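 active means B-score, a plate-corrected calcium signal, over three deviations above library mean, with baseline fluorescence within five deviations of library mean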;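 further: RGS4 expression induced by doxycycline in cells with stable M3 receptor; B-score is computed from the integrated fluorescence ratio over baseline after carbachol; higher B-score means a larger calcium signal and so more RGS4 inhibition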
Target sequence (P49798 whole entry, looked up): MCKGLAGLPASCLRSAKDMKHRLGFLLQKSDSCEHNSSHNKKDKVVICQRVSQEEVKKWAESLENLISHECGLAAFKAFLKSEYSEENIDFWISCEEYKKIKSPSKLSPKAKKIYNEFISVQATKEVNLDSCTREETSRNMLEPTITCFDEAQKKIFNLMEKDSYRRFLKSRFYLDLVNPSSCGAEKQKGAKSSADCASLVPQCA
MrgX1 antagonist: human MrgX1 receptor antagonism, primary screen. AID 588676. 1.3% of 310,000 active. Q96LB2. MRGX1-HEK293 calcium flux, Fluo-4, BAM8-22 antagonism; stronger effect = lower value. B-score at 10 µM;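 active means calcium-response B-score plate-corrected more than 3 library SD below zero, starting fluorescence within 5 deviations, no agonist response on first addition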;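 further: peak minus trough fluorescence over baseline after final BAM8-22 challenge near maximal dose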
MrgX1 antag conf: reconfirmed antagonist of human MrgX1 receptor signaling; AID 602420; 19% of 2,300 active; MrgX1-HEK293, BAM8-22 calcium flux, Fluo-4; stronger effect = lower value; shares compounds with MrgX1 antagonist; remaining BAM8-22 calcium response % of control (stronger effect = lower value), % at 10 µM;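 active means remaining agonist calcium response no higher than 100% minus 3 SD of agonist-only control wells, with starting fluorescence near control levels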;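 further: agonist BAM8-22 given at a near maximal EC90 to ECmax level; peak minus minimum fluorescence divided by baseline after agonist addition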
HEK293 Ca flux: activity in parental HEK293 cells lacking MrgX1. shares compounds with MrgX1 antagonist. fluorescence ratio F(max-min)/F0 at 10 µM. 2% of 4,000 active. Fluo-4 calcium fluorescence, FDSS. AID 624111;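 active means duplicate-averaged calcium fluorescence ratio at least three times the standard deviation of buffer wells, a nonspecific response in parental cells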
HEK293 Ca counter: activity in parental HEK293 cells without MrgX1. shares compounds with MrgX1 antagonist. parental HEK293 calcium flux, Fluo-4 fluorescence ratio; stronger effect = higher value. fluorescence ratio F(max-min)/F0 at 10 µM. 0.4% of 4,000 active. AID 624114;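 active means calcium fluorescence ratio, averaged over duplicates, at least 3 SD of the buffer-well ratio, meaning a nonspecific response in receptor-free cells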;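 further: untransfected parental HEK293 lacking MrgX1 used as counterscreen for MrgX1 allosteric activators; fluorescence change taken during the second addition on a kinetic imager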
HEK293 Ca cntr2: counter-screen for MrgX1 activators: effect in parental HEK293 cells | Fluo-4 calcium fluorescence (FDSS); stronger effect = higher value | fluorescence ratio F(max-min)/F0 at 10 µM | shares compounds with MrgX1 antagonist | 8.7% of 4,000 active;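 active means calcium fluorescence ratio at least three times the spread of buffer wells, meaning a non-specific response in parental cells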
The depositor's hits bear a star.

Results for CN(CCC1CCOCC1)C(=O)C1CCC(=O)N(CCc2ccccc2)C1 (centres undefined) ?
MrgX1 PAM: inactive; RGS4 act: inactive; MrgX1 ag: inactive; RGS4 block: inactive; MrgX1 antagonist: inactive

Results for Cc1[nH]c(=O)nc(SCc2ccc(Cl)c(Cl)c2)c1C#N ?
MrgX1 PAM: inactive; RGS4 act: inactive; MrgX1 ag: inactive; RGS4 block: inactive; MrgX1 antagonist: -7.04*; MrgX1 antag conf: inactive; HEK293 Ca flux: inactive; HEK293 Ca counter: inactive; HEK293 Ca cntr2: inactive

How did COc1ccc(S(=O)(=O)N2CCC3(CC2)OCCN3S(=O)(=O)c2ccc(C)cc2)cc1OC do in these assays?
MrgX1 PAM: inactive; RGS4 act: inactive; MrgX1 ag: inactive; RGS4 block: inactive; MrgX1 antagonist: -6.63*; MrgX1 antag conf: inactive; HEK293 Ca flux: inactive; HEK293 Ca counter: inactive; HEK293 Ca cntr2: inactive

How did Cc1ccc(NC(=O)CCc2nnc3ccc(N4CCC(C)CC4)nn23)nc1 do in these assays?
MrgX1 PAM: inactive; RGS4 act: inactive; MrgX1 ag: inactive; RGS4 block: inactive; MrgX1 antagonist: -7.35*; MrgX1 antag conf: inactive; HEK293 Ca flux: inactive; HEK293 Ca counter: inactive; HEK293 Ca cntr2: inactive

Results for COc1ccc(Cc2ccc(OC)c(N)c2)cc1N ?
MrgX1 PAM: inactive; RGS4 act: inactive; MrgX1 ag: inactive; RGS4 block: inactive; MrgX1 antagonist: -5.5*; MrgX1 antag conf: inactive; HEK293 Ca flux: inactive; HEK293 Ca counter: inactive; HEK293 Ca cntr2: inactive

Results for CCC(C)c1ccc(NC(=O)N2CCOCC2)cc1 (centres undefined) ?
MrgX1 PAM: inactive; RGS4 act: inactive; MrgX1 ag: inactive; RGS4 block: inactive; MrgX1 antagonist: inactive

Results for S=C(Nc1ccccc1)Nc1ccc(Br)cc1 ?
MrgX1 PAM: inactive; RGS4 act: inactive; MrgX1 ag: inactive; RGS4 block: inactive; MrgX1 antagonist: -7.34*; MrgX1 antag conf: 68.8%*; HEK293 Ca flux: inactive; HEK293 Ca counter: inactive; HEK293 Ca cntr2: inactive

What do the screens show for `Cc1cc2c(n1-c1ccc(C(=O)O)cc1)CCCCC2`?
MrgX1 PAM: inactive; RGS4 act: inactive; MrgX1 ag: inactive; RGS4 block: inactive; MrgX1 antagonist: inactive

What do the screens show for `O=C(O)CSc1nnc(CNc2cccc(C(F)(F)F)c2)n1Cc1ccco1`?
MrgX1 PAM: inactive; RGS4 act: inactive; MrgX1 ag: inactive; RGS4 block: inactive; MrgX1 antagonist: -7.36*; MrgX1 antag conf: 78.9%*; HEK293 Ca flux: inactive; HEK293 Ca counter: inactive; HEK293 Ca cntr2: inactive

What do the screens show for `O=C(OC1CCCCC1=O)c1ccc(S(=O)(=O)Nc2ccccc2)cc1` (centres undefined)?
MrgX1 PAM: inactive; RGS4 act: inactive; MrgX1 ag: inactive; RGS4 block: inactive; MrgX1 antagonist: -5.43*; MrgX1 antag conf: inactive; HEK293 Ca flux: inactive; HEK293 Ca counter: inactive; HEK293 Ca cntr2: inactive

How did COc1ccc(Br)cc1CNC(=O)C1CCN(c2nnc(N3CCCC3=O)s2)CC1 do in these assays?
MrgX1 PAM: inactive; RGS4 act: inactive; MrgX1 ag: inactive; RGS4 block: inactive; MrgX1 antagonist: inactive

Results for CC(C)(CO)NC(=O)Nc1ccc(Cl)c(Cl)c1 ?
MrgX1 PAM: inactive; RGS4 act: inactive; MrgX1 ag: inactive; RGS4 block: inactive; MrgX1 antagonist: -7.71*; MrgX1 antag conf: inactive; HEK293 Ca flux: inactive; HEK293 Ca counter: inactive; HEK293 Ca cntr2: inactive

What do the screens show for `Cc1cccc(NC(=O)C2CC(=O)N(Cc3ccccc3)C2)n1` (centres undefined)?
MrgX1 PAM: inactive; RGS4 act: inactive; MrgX1 ag: inactive; RGS4 block: inactive; MrgX1 antagonist: inactive

How did Nc1nc(/C=C/c2cccnc2)nc(-c2ccccc2O)n1 do in these assays?
MrgX1 PAM: inactive; RGS4 act: inactive; MrgX1 ag: inactive; RGS4 block: inactive; MrgX1 antagonist: -4.81*; MrgX1 antag conf: inactive; HEK293 Ca flux: inactive; HEK293 Ca counter: inactive; HEK293 Ca cntr2: inactive

Results for O=C(CSc1ccc(-c2cccnc2)nn1)Nc1ccc(F)cc1 ?
MrgX1 PAM: inactive; RGS4 act: inactive; MrgX1 ag: inactive; RGS4 block: inactive; MrgX1 antagonist: inactive

Results for O=C(COC(=O)C1CCN(c2ccc(C(F)(F)F)cn2)CC1)NCCc1ccccc1 ?
MrgX1 PAM: inactive; RGS4 act: inactive; MrgX1 ag: inactive; RGS4 block: inactive; MrgX1 antagonist: inactive

How did CCOn1c(=O)c(-c2ccc(OC)cc2)[n+]([O-])c2ccccc21 do in these assays?
MrgX1 PAM: inactive; RGS4 act: inactive; MrgX1 ag: inactive; RGS4 block: inactive; MrgX1 antagonist: inactive

What do the screens show for `CC(=O)Nc1ccc(S(=O)(=O)Nc2ccc(S(=O)(=O)N3CCCC3)cc2)cc1`?
MrgX1 PAM: inactive; RGS4 act: inactive; MrgX1 ag: inactive; RGS4 block: inactive; MrgX1 antagonist: inactive

What do the screens show for `COc1cc(N)c(C(O)c2nccc3cc(OC)c(OC)cc23)cc1OC` (centres undefined)?
MrgX1 PAM: inactive; RGS4 act: inactive; MrgX1 ag: inactive; RGS4 block: inactive; MrgX1 antagonist: inactive

What do the screens show for `CC(C)(C)NC(=S)Nc1cccc(C(F)(F)F)c1`?
MrgX1 PAM: inactive; RGS4 act: inactive; MrgX1 ag: inactive; RGS4 block: inactive; MrgX1 antagonist: -5.22*; MrgX1 antag conf: inactive; HEK293 Ca flux: inactive; HEK293 Ca counter: inactive; HEK293 Ca cntr2: inactive

Results for Cc1cc(S(=O)(=O)N2CCOCC2)ccc1OCC(=O)NCC1CCCO1 (centres undefined) ?
MrgX1 PAM: inactive; RGS4 act: inactive; MrgX1 ag: inactive; RGS4 block: inactive; MrgX1 antagonist: inactive
